One data set relates to KM-20L2. Put plainly: Growth inhibition of human KM20L2 cells after 48 hrs by sulforhodamine B assay. The note with it: KM-20L2, 48 h. It counts as functional. In a few lines: (§1)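 NCI sulforhodamine B assay. Cells were seeded in 5% FBS/RPMI-1640 and incubated 24 h. Serial compound dilutions were then added for 48 h. Cells were fixed with trichloroacetic acid, stained with SRB and read by microplate reader. GI50 is the concentration giving 50% reduction in net protein increase, calculated from optical density data.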
For orientation: In SRB staining, fixed cells bind dye roughly in proportion to their protein.

In another data set the test system is DU-145. The experiment in a line: Growth inhibition of human DU145 cells after 48 hrs by sulforhodamine B assay. The note with it: DU-145, 48 h. It counts as functional. Summed up:
as §1

The test system of a further data set is MCF7. Put plainly: Growth inhibition of human MCF7 cells after 48 hrs by sulforhodamine B assay. It counts as functional. The note with it: MCF7, 48 h. In a few lines: as §1
For a further data set, the system named is SF-268. Put plainly: Growth inhibition of human SF268 cells after 48 hrs by sulforhodamine B assay. The class given is functional. The note with it: SF-268, 48 h. Summed up: as §1
A short description of data set [1]: Solubility of the compound in water. The class given is physicochemical. In a few lines:
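Solubility expressed as amount dissolving in 1 mL H₂O at 25 °C.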

A further data set relates to BXPC-3. Put plainly: Growth inhibition of human BxPC3 cells after 48 hrs by sulforhodamine B assay. It counts as functional. The note with it: BXPC-3, 48 h. In a few lines:
as §1

For the next data set, the system named is NCI-H460. Put plainly: Growth inhibition of human NCI-H460 cells after 48 hrs by sulforhodamine B assay. The class given is functional. The note with it: NCI-H460, 48 h. In a few lines:
as §1

A further data set deals with P388. Put plainly: Growth inhibition of mouse P388 cells after 48 hrs by Z1 Beckman/Coulter particle counter analysis. It counts as functional. The note with it: P388, 48 h, read-out: ED50 (the source's name). In a few lines: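 Mouse P388 leukemia cells were incubated 24 h in 10% horse serum/Fisher medium, then exposed 48 h to serial compound dilutions. ED50 was calculated from cell counts on a Coulter Z1 particle counter.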

The next data set has as its system Neisseria gonorrhoeae. The experiment in a line: Antibacterial activity against Neisseria gonorrhoeae ATCC 49226 by broth microdilution method. It counts as functional. Summed up:
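Broth microdilution followed NCCLS standard methods. Compounds were reconstituted in sterile DMSO and diluted in the appropriate medium immediately before testing. MIC was taken as the lowest concentration giving no visible growth (optically clear). Assays were repeated on separate days.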

A short description of data set [2]: Inhibition of purified tubulin assembly after 20 mins. In a few lines: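 Purified tubulin at 10 μM in 0.8 M monosodium glutamate (pH 6.6), 0.4 mM GTP and 4% (v/v) DMSO, with varying compound concentrations. Extent of assembly was measured after 20 min at 30 °C.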

Seven compounds from ChEMBL document CHEMBL2021780, “Antineoplastic agents. 548. Synthesis of iodo- and diiodocombstatin phosphate prodrugs” (J Nat Prod, 2012) can be followed below.

The GI50 is the concentration that inhibits growth by half. By solubility is commonly meant the concentration that dissolves in the medium under given conditions. Consider `C1CCNCC1.C1CCNCC1.COc1ccc(/C=C\c2cc(I)c(OC)c(OC)c2)cc1OP(=O)(O)O`, for which the GI50 turned out to be 0.51 µg/mL in the data set with KM-20L2; 0.0029 µg/mL in the data set with DU-145; 0.0065 µg/mL in the data set on MCF7; 0.0044 µg/mL with SF-268; 0.32 µg/mL in the data set on BXPC-3; 0.0036 µg/mL in the data set with NCI-H460. Moreover, the solubility in data set [1] (water, read-out: solubility) is not below 4000 µg/mL. For the same compound, in the data set on P388, the EC50 worked out at 0.0026 µg/mL.
By MIC is commonly meant the lowest concentration that inhibits growth of the organism. A high value points to a need for much substance. In turn, `COc1ccc(/C=C\c2cc(I)c(OC)c(I)c2)cc1OP(=O)([O-])[O-].[Li+].[Li+]` yielded an MIC against Neisseria gonorrhoeae of less than 0.5 µg/mL. For the same compound, the GI50 worked out at 0.032 µg/mL in the data set with DU-145, 0.05 µg/mL with SF-268, 0.37 µg/mL in the data set on BXPC-3 and 0.05 µg/mL with NCI-H460. Also, in [1] (buffer), the solubility entry is “>= 4 mg/ml”. In addition, the EC50 with P388 was 0.021 µg/mL.
For `COc1ccc(/C=C\c2cc(I)c(OC)c(OC)c2)cc1OP(=O)([O-])[O-].[Li+].[Li+]`, the 50% growth inhibitory concentration (GI50) in the data set with DU-145 worked out at 0.0043 µg/mL; with MCF7, 0.0038 µg/mL; in the data set with SF-268 it was 0.004 µg/mL; with BXPC-3, 0.49 µg/mL; in the data set with NCI-H460, 0.0039 µg/mL. Besides, in data set [1] (buffer), the solubility entry is given as “>= 2.4 mg/ml”. The EC50 in the data set on P388 turned out to be 0.017 µg/mL.
Take `C1COCCN1.C1COCCN1.COc1ccc(/C=C\c2cc(I)c(OC)c(I)c2)cc1OP(=O)(O)O`: the GI50 was more than 1 µg/mL with KM-20L2; 0.028 µg/mL with DU-145; 0.066 µg/mL in the data set with MCF7; 0.054 µg/mL in the data set on SF-268; 0.35 µg/mL with BXPC-3; 0.033 µg/mL in the data set with NCI-H460. Further, in the data set with Neisseria gonorrhoeae, the MIC was less than 0.5 µg/mL. In the data set on P388, the EC50 was 0.014 µg/mL.
For the compound `COC(=O)[C@@H](N)Cc1c[nH]c2ccccc12.COC(=O)[C@@H](N)Cc1c[nH]c2ccccc12.COc1ccc(/C=C\c2cc(I)c(OC)c(I)c2)cc1OP(=O)(O)O`, the GI50 in the data set with KM-20L2 is more than 1 µg/mL; in the data set on DU-145, 0.026 µg/mL; in the data set on MCF7, 0.22 µg/mL; in the data set on SF-268, 0.086 µg/mL; in the data set with BXPC-3, 0.37 µg/mL; in the data set on NCI-H460 it was 0.033 µg/mL. Moreover, the minimum inhibitory concentration (MIC) in the data set on Neisseria gonorrhoeae is less than 0.5 µg/mL. In the data set on P388, the EC50 amounted to 0.017 µg/mL.
Regarding `COC(=O)CN.COC(=O)CN.COc1ccc(/C=C\c2cc(I)c(OC)c(OC)c2)cc1OP(=O)(O)O`, the GI50 in the data set on KM-20L2 came to 0.32 µg/mL; with DU-145 it was 0.0021 µg/mL; with MCF7 it was 0.0044 µg/mL; in the data set on SF-268, 0.0033 µg/mL; in the data set with BXPC-3, 0.16 µg/mL; in the data set with NCI-H460, 0.0031 µg/mL. Besides, the solubility in [1] (water, read-out: solubility) is not below 2000 µg/mL. Also, the EC50 in the data set on P388 came out at 0.0026 µg/mL.
One may read the IC50 as the concentration at which inhibition is half-maximal. A low value points to greater potency in that assay. With `COc1ccc(/C=C\c2cc(OC)c(OC)c(OC)c2)cc1OP(=O)([O-])[O-].[Na+].[Na+]` [FOSBRETABULIN DISODIUM], the GI50 stood at 0.034 µg/mL in the data set with KM-20L2; 0.0072 µg/mL in the data set with DU-145; 0.036 µg/mL with SF-268; 0.23 µg/mL with BXPC-3; 0.029 µg/mL in the data set with NCI-H460. Moreover, the EC50 in the data set with P388 is 0.0004 µg/mL. The IC50 in data set [2] is more than 40 µM.
